Inhibition data for 55 compounds are collected here from PubChem BioAssay AID465 (The Scripps Research Institute Molecular Screening Center, 2006).

Out of some 62,000 compounds screened, about 130 (0.21%) were called active. The entries come from a sample that favours actives as a whole. Unmarked numbers belong to inactive results.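 How the source made its calls: active means inhibition above the mean of all tested compounds plus 3 SD (cut at about 40% in these data); inactive means the rest.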

The experiment is described as follows: lowered NF-kB luciferase signal in HEK293 cells – cell-based, HEK-293 luciferase reporter, PMA/ionomycin, luminescence, antigen receptor NF-kB inhibitor project, primary screen (AID 465).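 Further: 0% = stimulated DMSO wells and 100% = 10 µM reference inhibitor 5653914.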 As to conditions: HEK-293 NF-kB luciferase reporter, at 3 µM, stronger effect = higher value. In a few lines: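 Reagent: PMA plus ionomycin mix as NF-kB-activating stimulus. Assay system: NF-kB luciferase reporter HEK-293 cells. Technique: luminescence from luciferase substrate reagent. Incubation: 1 h compound pre-incubation, 16 h PMA/ionomycin at 37 °C. Benchmarks: DMSO only as uninhibited control, 10 µM reference inhibitor as full inhibition. Repeats: tested once.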
As usually defined, the inhibition is the change of the read-out against control, counted positive when it falls. `Cc1[nH]c2ccccc2c1C(=O)CSCC(=O)O`: the inhibition was 16%.

Regarding `CC(C)CCn1c(CN(C)Cc2ccccc2)nc2c1c(=O)n(C)c(=O)n2C`, the inhibition was 10.4%.

Consider `CCCC(NC(=O)c1ccccc1)c1nc2ccccc2n1Cc1ccc(C(=O)OC)o1` (stereo not given), for which the inhibition is 17.4%.

As to `O=C1NC(Nc2nc3ccccc3s2)(C(F)(F)F)C(=O)N1C1CCCCC1` (stereo not given), the inhibition is 50.1% (active).

Take `O=C(C(NS(=O)(=O)c1cccc2nsnc12)c1ccccc1)N1CCN(c2ccccn2)CC1` (stereo not given): the inhibition is 10.9%.

Take `O=C(Nc1cnccn1)c1cccnc1`: the inhibition was 14.9%.

Turning to `CCN(CC)CCNC(=O)Cn1cnc2sc(C)c(S(=O)(=O)N3CCOCC3)c2c1=O`, the inhibition is 4.3%.

With `O=C(CSC1=NCCS1)Nc1nc(-c2ccccc2)cs1`, the inhibition is -2.2%.

With `O=C(Nn1cnc2ccccc2c1=O)c1ccc(F)cc1Cl`, the inhibition was -16.4%.

As to `O=C(NCCCN1CCN(C2CCCCC2)CC1)Nc1ccccc1C(F)(F)F`, the inhibition was 7.8%.

For the compound `COc1cccc(NS(=O)(=O)c2ccc3[nH]cc(C(=O)NCCCOC(C)C)c(=O)c3c2)c1`, the inhibition is 9%.

For `Cc1cc(=O)oc(C)c1C(=O)NCc1ccc(F)cc1`, the inhibition is 4.5%.

Take `CCN(CC)S(=O)(=O)c1cc(C(=O)Nc2ccccn2)ccc1C`: the inhibition is -11.3%.

For the compound `c1n[nH]c(NCc2ccc3c(c2)OCO3)n1`, the inhibition was 0.1%.

For the compound `C(=C\c1ccccc1)/CSc1nnc(-c2cccnc2)n1Cc1ccco1`, the inhibition was 11.5%.

For the compound `CCCC(CCC(=O)OC)(C(=O)OCC)c1csc(N)n1` (stereo not given), the inhibition was 2.1%.

As to `CC1C(c2ccccc2)=[N+]([O-])C2(CCCC2)N1O` (stereo not given), the inhibition was 5.7%.

For `CCN(CC)C(=O)N1CCN(C(=O)c2ccc(C)cn2)CC1`, the inhibition was 4.3%.

With `CC1(C)NC(=O)N(CCOc2cccc(Oc3ccccc3)c2)C1=O`, the inhibition is 21.8%.

Take `CCOc1cc(C(=O)N2CCc3cc(OC)c(OC)cc3C2)ccc1OC(F)F`: the inhibition is 31.7%.

Regarding `O=C1NC(c2cc3c(cc2Cl)OCO3)Oc2ccccc21` (stereo not given), the inhibition is 6.8%.

With `CCOC(=O)N1CCN(C(=O)c2nn(-c3ccc(C)cc3)c(=O)c3c2c2ccccc2n3C)CC1`, the inhibition is 20.4%.

As to `CC(C)(C)OC(=O)c1c(N)n(CCCN2CCCC2=O)c2nc3ccccc3nc12`, the inhibition is 11.9%.

As for `Cc1cccc2cc(CN(Cc3cccs3)C(c3nnnn3C3CCCC3)C(C)C)c(=O)[nH]c12` (stereo not given), the inhibition was 42% (active).

On to `Cc1ccc(C)c(S(=O)(=O)N2CC(=O)Nc3ccccc32)c1`, for which the inhibition is 13.2%.

Regarding `O=C(OCC(=O)N1CCCC1)c1ccco1`, the inhibition is 9.6%.

Regarding `Cc1cccc(NC(=O)C2CCCN2S(=O)(=O)c2ccc(F)cc2)c1C` (stereo not given), the inhibition was 19.8%.

As for `CCCCN=C(N)/C(C(=O)OCC)=C(\O)c1ccc(OC)cc1`, the inhibition was 7.4%.

As for `CC(C)Cc1ccc(S(=O)(=O)N2CCN(C(=O)c3ccco3)CC2)cc1`, the inhibition was 9.1%.

Regarding `CCCCC(CC)C(=O)Nc1ccc(Cl)cn1` (stereo not given), the inhibition is -0.6%.

Turning to `CC1(C)CC(=O)C2=C(C1)NCN(CCCN1CCOCC1)C2`, the inhibition is 3.7%.

Regarding `CCC(=O)Nc1cccc(NC(=O)CSc2nnc(-c3ccc(NS(C)(=O)=O)cc3)n2C)c1`, the inhibition is 1.5%.

As for `COc1cccc(N(CC(=O)Nc2cccc(F)c2)S(C)(=O)=O)c1`, the inhibition was 22.4%.

As for `O=C(CN1C2CCC1CC(NC(=O)C1CC1)C2)NCc1ccccc1` (stereo not given), the inhibition was 7.7%.

`CNC(=O)c1nnn(-c2ccccc2)c1C(=O)NC`: the inhibition was 14%.

For `CCOC(=O)CSc1nnc(CNC(=O)c2cccs2)n1-c1cc(OC)ccc1OC`, the inhibition was 9.1%.

Regarding `CCCCOc1ccc(-c2ncc(C(=O)OCC)c(N)n2)cc1`, the inhibition was 5.2%.

In the case of `CCCCCN(C(=O)NC(=O)Nc1ccccc1OC)S(C)(=O)=O`, the inhibition is 7.9%.

For the compound `Cc1[nH]c2ccc(S(N)(=O)=O)cc2c1C`, the inhibition is 14.3%.

With `COC(=O)[C@H](C(C)C)n1c(C)c(C(C)=O)c(C(C)=O)c1C`, the inhibition is -9.6%.

Regarding `Cc1cc(C(=O)COC(=O)c2cccs2)c(C)n1-c1c(C)n(C)n(-c2ccccc2)c1=O`, the inhibition was 20%.

Take `Cc1nnc(Sc2nc3c(c(=O)[nH]c(=O)n3C)n2Cc2ccccc2)s1`: the inhibition was -1.3%.

Take `CCOC(=O)N1CCN(S(=O)(=O)c2ccc(C(=O)Nc3ccc(F)cc3F)cc2)CC1`: the inhibition was 17.4%.

For the compound `CCCCOc1ccc(-c2nnc(-c3ccco3)o2)cc1`, the inhibition was -34%.

Consider `O=C(Cc1nn[nH]n1)NCCC1=CCCCC1`, for which the inhibition was 4.2%.

In the case of `O=C(CN1C(=O)c2ccccc2S1(=O)=O)N1CCc2ccccc21`, the inhibition is 59% (active).

As to `COC(=O)Nc1ccc(S(=O)(=O)N(C)CC(F)(F)C(F)F)cc1`, the inhibition was 3.4%.

Take `CC(Sc1nncs1)C(=O)NCc1ccc2c(c1)OCO2` (stereo not given): the inhibition is -5.2%.

Consider `CC(CCO)Nc1nc2c([nH]1)c(=O)n(C)c(=O)n2C` (stereo not given), for which the inhibition was 22.2%.

In the case of `Cc1cc(C)c(S(=O)(=O)NCCCN2CCOCC2)cc1Br`, the inhibition is 11.3%.

Regarding `Cn1c(NC(=O)c2ccc3c(c2)OCO3)cc(=O)n(C)c1=O`, the inhibition is -1.2%.

As to `Cc1ccc(-c2noc(CCC(N)=O)n2)cc1`, the inhibition was 19.8%.

With `CCOC(=O)N1CCN(C(=O)c2cc3c(ccc4ccccc43)oc2=O)CC1`, the inhibition was 12.5%.

For `COc1ccc(OC)c(NC(=O)CSc2nc3cccnc3n2C)c1`, the inhibition was 18.9%.

Regarding `Oc1c(C(c2cccs2)N2CCN(c3ccc(F)cc3)CC2)sc2ncnn12` (stereo not given), the inhibition was -1%.
